Measured values taken from ChEMBL document CHEMBL4414601 (J Med Chem, 2019).
Values after ≈ are worked out from the molar mass of the structure shown.

Key:
[1] = Aqueous solubility of compound; details: buffer
L929 = assay: Cytotoxicity against mouse L929 cells assessed as reduction in viability by dual luciferase reporter gene assay; type: ADME, cell-based
[2] = Permeability of compound by PAMPA
[3] = Lipophilicity, LogD of compound by reverse phase HPLC analysis
Plasmodium falciparum [4] = assay: Antiplasmodial activity against Plasmodium falciparum 3D7A erythrocytic stage assessed as reduction in [3H]hypoxanthine incorporation preincubated for 24 hrs followed by [3H]hypoxanthine addition and measured after 24 hrs by microbeta scintillation counting method; type: functional, organism-based
Summary of the method: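 Nine threefold serial dilutions from 5 μM top concentration. Incubated 24 h at 37 °C under 5% CO2/5% O2/90% N2, then 0.2 μCi [3H]-hypoxanthine per well for another 24 h. Cells harvested on glass fibre filters and counted. Data normalized to compound-free parasitized RBCs; IC50 fitted.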

Plasmodium falciparum [5] = assay: Antiplasmodial activity against […] of Plasmodium falciparum NF54 assessed as reduction in male gametocytes activation preincubated for 48 hrs followed by gametocytes activation and measured after 24 hrs by fluorescence based automated inverted microscopic analysis; type: functional, organism-based
Summary of the method: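 Gametocyte activation was triggered by reduced temperature and ookinete medium containing xanthurenic acid. Male exflagellation centres were detected from a 10-frame video, scoring pixel changes caused by flagellar movement shifting surrounding cells.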

Plasmodium falciparum [6] = assay: Antiplasmodial activity against […] of Plasmodium falciparum NF54 assessed as reduction in female gametocytes activation preincubated for 48 hrs followed by gametocytes activation and measured after 24 hrs by fluorescence based automated inverted microscopic analysis; type: functional, organism-based
Summary of the method: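 NF54 gametocytes were activated by lowered temperature plus ookinete medium with xanthurenic acid and anti-Pfs25-Cy3 antibody (1/2000 final dilution). Cultures were then kept at 26 °C for 24 h in the dark. Activated females were counted by Cy3 anti-Pfs25 fluorescence, with events gated on size, roundness and fluorescence intensity.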

[7] = Clearance in rat liver microsomes at 0.5 uM measured up to 45 mins in presence of NADPH by HPLC-MS/MS analysis; type: ADME, Microsome
[8] = Clearance in human liver microsomes at 0.5 uM measured up to 45 mins in presence of NADPH by HPLC-MS/MS analysis; type: ADME, Microsome
[9] = Clearance in mouse liver microsomes at 0.5 uM measured up to 45 mins in presence of NADPH by HPLC-MS/MS analysis; type: ADME, Microsome

SMILES	solubility [1]	EC50 (L929)	Papp [2]	chromatographic logD [3]	EC50 (Plasmodium falciparum [4])	EC50 (Plasmodium falciparum [5])	EC50 (Plasmodium falciparum [6])	CLH [7]	CLH [8]	CLH [9]
Fc1ccc(-c2nc(C3CCNCC3)sc2-c2ccnc(NCCN3CCCC3)n2)cc1	297 µM (≈ 134 µg/mL)	38 µM	1 ×10⁻⁶ cm/s	1.13	3.19 µM	–	–	–	–	–
CN1CCN(CCNc2nccc(-c3sc(C4CCNCC4)nc3-c3ccc(F)cc3)n2)CC1	238 µM (≈ 115 µg/mL)	100 µM	1 ×10⁻⁶ cm/s	1.34	> 5 µM	–	–	–	–	–
OC1CCN(c2nccc(-c3sc(C4CCNCC4)nc3-c3ccc(F)cc3)n2)C1 (centres undefined)	273 µM (≈ 116 µg/mL)	72.4 µM	6.5 ×10⁻⁶ cm/s	1.92	> 5 µM	–	–	–	–	–
c1cc(Nc2nccc(-c3sc(C4CCNCC4)nc3C3CC3)n2)ncn1	139 µM (≈ 52.7 µg/mL)	43.7 µM	18 ×10⁻⁶ cm/s	1.71	3.45 µM	–	–	–	–	–
Fc1ccc(-c2nc(C3CCNCC3)sc2-c2ccnc(NCC3CCCO3)n2)cc1 (centres undefined)	299 µM (≈ 131 µg/mL)	17 µM	32 ×10⁻⁶ cm/s	2.77	> 5 µM	–	–	–	–	–
Fc1ccc(-c2nc(C3CCNCC3)sc2-c2ccnc(N3CCC(N4CCOCC4)CC3)n2)cc1	251 µM (≈ 128 µg/mL)	15.5 µM	27 ×10⁻⁶ cm/s	2.83	2.37 µM	–	–	–	–	–
COCCNc1nccc(-c2sc(C3CCNCC3)nc2-c2ccc(F)cc2)n1	235 µM (≈ 97.2 µg/mL)	33.9 µM	30 ×10⁻⁶ cm/s	2.45	> 5 µM	–	–	–	–	–
Fc1ccc(-c2nc(N3CCOCC3)sc2-c2ccnc(Nc3ccc(N4CCNCC4)cc3)n2)cc1	38 µM (≈ 19.7 µg/mL)	3.3 µM	28 ×10⁻⁶ cm/s	3.99	1.62 µM	1120 nM	1070 nM	0.59 mL/min/g	0.4 mL/min/g	0.48 mL/min/g
Fc1ccc(-c2nc(C3CCNCC3)sc2-c2ccnc(N3CCC(N4CCC4)CC3)n2)cc1	114 µM (≈ 54.6 µg/mL)	25.7 µM	7.2 ×10⁻⁶ cm/s	1.63	4.25 µM	–	–	–	–	–
CCCS(=O)(=O)Nc1nc(-c2ccc(F)cc2)c(-c2ccnc(Nc3ccc(N4CCNCC4)cc3)n2)s1	–	100 µM	–	2.5	4.86 µM	–	–	–	–	–
CCOc1nccc(Nc2nccc(-c3sc(C4CCNCC4)nc3-c3ccc(F)cc3)n2)n1	35 µM (≈ 16.7 µg/mL)	2.1 µM	17 ×10⁻⁶ cm/s	3.21	0.6 µM	–	–	–	–	–
COc1cc(Nc2nccc(-c3sc(C4CCNCC4)nc3-c3ccc(F)cc3)n2)cc(C)n1	–	1.2 µM	19 ×10⁻⁶ cm/s	3.36	0.38 µM	–	–	–	–	–
Cc1cc(Nc2nccc(-c3sc(C4CCNCC4)nc3-c3ccc(F)cc3)n2)nn1C	146 µM (≈ 65.6 µg/mL)	5.1 µM	20 ×10⁻⁶ cm/s	2.52	> 5 µM	–	–	–	–	–
OCCNc1nccc(-c2sc(C3CCNCC3)nc2-c2ccc(F)cc2)n1	351 µM (≈ 140 µg/mL)	61.7 µM	1 ×10⁻⁶ cm/s	1.52	4.05 µM	–	–	–	–	–
Fc1ccc(-c2nc(C3CCNCC3)sc2-c2ccnc(Nc3ccccn3)n2)cc1	56 µM (≈ 24.2 µg/mL)	6.2 µM	33 ×10⁻⁶ cm/s	2.96	2.41 µM	–	–	–	–	–
CCOC(=O)N1CCC(c2nc(-c3ccc(F)cc3)c(-c3ccnc(Nc4ccc(N5CCN(C)CC5)cc4)n3)s2)CC1	23 µM (≈ 13.8 µg/mL)	6.5 µM	41 ×10⁻⁶ cm/s	6.66	> 5 µM	–	–	–	–	–
Fc1ccc(-c2nc(C3CCNCC3)sc2-c2ccnc(Nc3cccnn3)n2)cc1	123 µM (≈ 53.3 µg/mL)	3.2 µM	19 ×10⁻⁶ cm/s	2.14	0.98 µM	–	–	0.95 mL/min/g	0.47 mL/min/g	4.42 mL/min/g
Fc1ccc(-c2nc(C3CCNCC3)sc2-c2ccnc(N3CCC(CN4CCOCC4)CC3)n2)cc1	355 µM (≈ 186 µg/mL)	12.9 µM	38 ×10⁻⁶ cm/s	3.75	> 5 µM	–	–	–	–	–
C[C@H]1[C@H](OC(=O)CCC(=O)O)O[C@@H]2O[C@@]3(C)CC[C@H]4[C@H](C)CC[C@@H]1[C@@]24OO3 [ARTESUNATE]	–	–	–	–	0.03 µM	> 10000 nM	> 10000 nM	–	–	–
Fc1ccc(-c2nc(C3CCNCC3)sc2-c2ccnc(Nc3ccn(C4CCNCC4)n3)n2)cc1	131 µM (≈ 66.1 µg/mL)	100 µM	3 ×10⁻⁶ cm/s	1.29	3.31 µM	–	–	–	–	–
CCc1cc(Nc2nccc(-c3sc(C4CCNCC4)nc3-c3ccc(F)cc3)n2)nc(C)c1F	17 µM (≈ 8.37 µg/mL)	4.3 µM	–	4.92	2.9 µM	–	–	–	–	–

SMILES	solubility [1]	EC50 (L929)	Papp [2]	chromatographic logD [3]	EC50 (Plasmodium falciparum [4])	EC50 (Plasmodium falciparum [5])	EC50 (Plasmodium falciparum [6])	CLH [7]	CLH [8]	CLH [9]
Nc1nccc(-c2sc(C3CCNCC3)nc2-c2ccc(F)cc2)n1	467 µM (≈ 166 µg/mL)	55 µM	13 ×10⁻⁶ cm/s	1.5	2.2 µM	–	–	–	–	–
O=S(=O)(Nc1nc(-c2ccc(F)cc2)c(-c2ccnc(Nc3ccc(N4CCNCC4)cc3)n2)s1)C1CCNCC1	–	74.1 µM	3 ×10⁻⁶ cm/s	1.34	> 5 µM	–	–	–	–	–
CN(C)CCNc1nccc(-c2sc(C3CCNCC3)nc2-c2ccc(F)cc2)n1	244 µM (≈ 104 µg/mL)	100 µM	2.4 ×10⁻⁶ cm/s	1.07	3.11 µM	–	–	–	–	–
CN1CCC(C(=O)Nc2nc(-c3ccc(F)cc3)c(-c3ccnc(Nc4ccc(N5CCNCC5)cc4)n3)s2)CC1	11 µM (≈ 6.3 µg/mL)	7.8 µM	1 ×10⁻⁶ cm/s	2.2	1.46 µM	630 nM	1310 nM	0.46 mL/min/g	0.4 mL/min/g	0.48 mL/min/g
Cc1csc(Nc2nccc(-c3sc(C4CCNCC4)nc3-c3ccc(F)cc3)n2)n1	40 µM (≈ 18.1 µg/mL)	2.2 µM	15 ×10⁻⁶ cm/s	2.99	3.85 µM	–	–	–	–	–
Nc1nc(-c2ccc(F)cc2)c(-c2ccnc(Nc3ccc(N4CCOCC4)cc3)n2)s1	26 µM (≈ 11.7 µg/mL)	19.5 µM	3 ×10⁻⁶ cm/s	4.61	–	–	–	–	–	–
CN1CCN(c2ccc(Nc3nccc(-c4sc(N)nc4-c4ccc(F)cc4)n3)cc2)CC1	8 µM (≈ 3.69 µg/mL)	2.5 µM	26 ×10⁻⁶ cm/s	3.61	> 5 µM	–	–	–	–	–
Cc1nccc(Nc2nccc(-c3sc(C4CCNCC4)nc3-c3ccc(F)cc3)n2)n1	47 µM (≈ 21 µg/mL)	2.5 µM	18 ×10⁻⁶ cm/s	2.43	0.81 µM	–	–	–	–	–
CCc1nc(N)nc(N)c1-c1ccc(Cl)cc1 [PYRIMETHAMINE]	–	–	–	–	0.1 µM	> 10000 nM	> 10000 nM	–	–	–
Fc1ccc(-c2nc(C3CCNCC3)oc2-c2ccnc(Nc3ccncn3)n2)cc1	226 µM (≈ 94.3 µg/mL)	21.4 µM	19 ×10⁻⁶ cm/s	1.79	> 5 µM	–	–	–	–	–
Fc1ccc(-c2nc(C3CCNCC3)sc2-c2ccnc(NCCN3CCOCC3)n2)cc1	408 µM (≈ 191 µg/mL)	–	17 ×10⁻⁶ cm/s	2.02	> 5 µM	–	–	–	–	–
Cc1nnc(Nc2nccc(-c3sc(C4CCNCC4)nc3-c3ccc(F)cc3)n2)s1	74 µM (≈ 33.6 µg/mL)	4.4 µM	8 ×10⁻⁶ cm/s	2.02	4.44 µM	–	–	–	–	–
CN1CCC(Nc2nccc(-c3sc(C4CCNCC4)nc3-c3ccc(F)cc3)n2)C1 (centres undefined)	402 µM (≈ 176 µg/mL)	37.2 µM	1.7 ×10⁻⁶ cm/s	1.14	2.72 µM	–	–	–	–	–
Cc1nc(Nc2nccc(-c3sc(C4CCNCC4)nc3-c3ccc(F)cc3)n2)cc(C2CCC2)c1F	7 µM (≈ 3.63 µg/mL)	18.6 µM	–	5.52	> 5 µM	–	–	–	–	–
Oc1cc(Nc2nccc(-c3sc(C4CCNCC4)nc3-c3ccc(F)cc3)n2)ccn1	–	100 µM	2 ×10⁻⁶ cm/s	1.64	3.47 µM	–	–	–	–	–
Fc1ccc(-c2nc(C3CCNCC3)sc2-c2ccnc(N3CCCC3)n2)cc1	374 µM (≈ 153 µg/mL)	13.8 µM	46 ×10⁻⁶ cm/s	3.71	> 5 µM	–	–	–	–	–
Cc1nc(Nc2nccc(-c3sc(C4CCNCC4)nc3-c3ccc(F)cc3)n2)ccc1F	16 µM (≈ 7.43 µg/mL)	5.2 µM	30 ×10⁻⁶ cm/s	3.96	> 5 µM	–	–	–	–	–
CN(C)C(CNc1nccc(-c2sc(C3CCNCC3)nc2-c2ccc(F)cc2)n1)C1CC1 (centres undefined)	514 µM (≈ 240 µg/mL)	12 µM	3.4 ×10⁻⁶ cm/s	1.68	2.35 µM	–	–	–	–	–
O[C@H]1CC[C@H](Nc2nccc(-c3sc(C4CCNCC4)nc3-c3ccc(F)cc3)n2)CC1	287 µM (≈ 130 µg/mL)	27.5 µM	5.5 ×10⁻⁶ cm/s	2.12	> 5 µM	–	–	–	–	–
O=C(Nc1nc(-c2ccc(F)cc2)c(-c2ccnc(Nc3ccc(N4CCNCC4)cc3)n2)s1)C1CC1	–	25.7 µM	2 ×10⁻⁶ cm/s	2.53	> 5 µM	–	–	–	–	–
